Data set [1] in a line: Inhibition of Escherichia coli DNA polymerase 3 beta assessed as inhibition of 5-carboxyfluorescein-QLDLF binding by fluorescence polarization-based competition assay. The method, boiled down: (§1)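 Competition fluorescence polarization with E. coli sliding clamp and tracer 5-carboxyfluorescein-QLDLF (Kd 70 nM). Inhibition of tracer binding plotted against inhibitor concentration. IC50 converted to Ki using the Kenakin correction for ligand depletion.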
(Polarisation of emitted light reports the rotation of a fluorescent probe.)

Data set [2] concerns Escherichia coli. In words: Antibacterial activity against Escherichia coli DH5[alpha] after 24 hrs by broth microdilution method. In kind it is functional. In short, it runs like this:
(§2)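 CLSI broth microdilution in cation-adjusted Mueller Hinton II broth. Overnight cultures diluted to 5 × 10⁴ CFU/mL. Compounds from 100 mM DMSO stocks, serially 2-fold diluted. OD read at 595 nm before and after 24 h at 37 °C. MIC taken as lowest concentration with background-subtracted OD <0.1. Controls: medium blank, DMSO vehicle, antibiotic.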

The next data set relates to Acinetobacter baylyi. In words: Antibacterial activity against Acinetobacter baylyi ADP1 after 24 hrs by broth microdilution method. Format: functional. The conditions noted are these: ADP1, 24 h. The method, boiled down: as §2
For orientation: In broth dilution the organism is exposed to a series of concentrations in liquid medium.

In a further data set the test system is Bacillus subtilis. In words: Antibacterial activity against Bacillus subtilis SU5 after 24 hrs by broth microdilution method. As to conditions: SU5, 24 h. In kind it is functional. The method, boiled down:
as §2

Another data set deals with Staphylococcus aureus. In words: Antibacterial activity against Staphylococcus aureus NCTC 8325 after 24 hrs by broth microdilution method. In kind it is functional. As to conditions: NCTC 8325, 24 h. In short, it runs like this:
as §2

Data set [3] concerns Escherichia coli. As to the kind of experiment: Inhibition of Escherichia coli DNA polymerase 3 beta assessed as inhibition of 5-carboxyfluorescein-QLDLF binding at <1 mM by fluorescence polarization-based competition assay. The method, boiled down:
as §1

Data set [4] is described as follows: Distribution coefficient, log D of the compound at pH 7.2. In kind it is physicochemical. The conditions noted are these: octanol/water.
Data set [5] deals with Escherichia coli. In words: Inhibition of Escherichia coli DNA polymerase 3 beta assessed as inhibition of M13 ssDNA replication at 500 to 1000 uM after 60 mins by agarose gel electrophoresis-UV transilluminator analysis in presence of polymerase 3 alpha and reconstituted clamp loader complex gamm3-delta-delta'. In short, it runs like this:
(§3)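 Reconstituted replication of 3 nM RNA-primed M13 ssDNA in 20 mM Tris-HCl pH 7.6, 10 mM MgCl2, 0.8 mM ATP, 8.4 mM DTT, 0.6 mM each dNTP, 120 mM NaCl, with 211 nM Pol III α, 700 nM SSB tetramer, 210 nM β dimer, 42 nM γ3δδ′. Compounds added at 0 °C, final 3.4% DMSO. Run 60 min at 30 °C, quenched with EDTA/SDS, products resolved on 0.7% agarose, SYBR Gold stained, viewed by UV.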

For data set [6], the system named is Escherichia coli. In words: Inhibition of Escherichia coli DNA polymerase 3 beta assessed as inhibition of M13 ssDNA replication at 250 uM after 60 mins by agarose gel electrophoresis-UV transilluminator analysis in presence of polymerase 3 alpha and reconstituted clamp loader complex gamm3-delta-delta'. The method, boiled down:
as §3

Converted amounts (≈) assume the structure as drawn. The source made the active and inactive calls. The rule behind the calls is not given here.

As a reminder, the IC50 is the concentration that inhibits the measured activity by half. Broadly, the MIC is the least concentration at which growth counts as inhibited. A higher MIC goes with weaker potency. As to `COC(=O)[C@@H]1CCCc2c1[nH]c1ccc(Cl)cc21`, the IC50 in data set [1] is above 1000 µM. Also, the minimum inhibitory concentration (MIC) in the data set on Escherichia coli [2] turned out to be 156 µM (≈ 41.1 µg/mL); against Acinetobacter baylyi, 78 µM (≈ 20.6 µg/mL); in the data set with Bacillus subtilis, 78 µM (≈ 20.6 µg/mL); against Staphylococcus aureus, 156 µM (≈ 41.1 µg/mL).

`O=C1Nc2ccc(Cl)cc2C1=O`: the inhibition result with Escherichia coli [3] is “inactive”.

The Ki is the equilibrium dissociation constant of an inhibitor or competing ligand from its target. A word on the logD: it is lipophilicity at a set pH, counting ionised and neutral species. Take `CCOC(=O)[C@@H]1CCCc2c1[nH]c1ccc(Cl)cc21`: the IC50 in [1] was found to be 899 µM. In addition, the inhibitory constant (Ki) in [1] is 499 µM. Moreover, the minimal inhibitory concentration (MIC) with Escherichia coli [2] is 78 µM (≈ 21.7 µg/mL); in the data set on Acinetobacter baylyi it was 156 µM (≈ 43.3 µg/mL); in the data set with Bacillus subtilis, 78 µM (≈ 21.7 µg/mL); with Staphylococcus aureus it was 78 µM (≈ 21.7 µg/mL). The log distribution coefficient (logD) in data set [4] (read-out: logD) amounted to 4.44.

In the case of `O=[N+]([O-])c1ccc2cn[nH]c2c1`, the inhibition entry in the data set with Escherichia coli [3] was “inactive”.

`O=C(O)c1ccc(-c2ccc(F)cc2)cc1`: the IC50 in data set [1] is 504 µM. The inhibition constant (Ki) in [1] was 280 µM. Further, the inhibition result in the data set on Escherichia coli [5] was “Active”. Besides, the minimum inhibitory concentration (MIC) in the data set with Escherichia coli [2] was determined as 2500 µM (≈ 541 µg/mL); in the data set with Acinetobacter baylyi, 5000 µM (≈ 1080 µg/mL); in the data set on Bacillus subtilis, 2500 µM (≈ 541 µg/mL); against Staphylococcus aureus, 5000 µM (≈ 1080 µg/mL). Moreover, the pH-dependent lipophilicity (logD) in data set [4] (read-out: logD) is -3.17.

For the molecule `Clc1ccc2c(c1)c1ccccc1n2CC1CO1` (centres undefined), in data set [1], the IC50 came out at 358 µM and the inhibition constant Ki came to 199 µM. In addition, the inhibition entry in the data set with Escherichia coli [5] was “Active”. Moreover, in data set [4], the pH-dependent lipophilicity (logD) was 4.93.

Regarding `O=[N+]([O-])c1ccc2[nH]ccc2c1`, in the data set on Escherichia coli [3], the inhibition result is “inactive”.

For `NC(=O)c1ccc(F)c(F)c1`, the inhibition result with Escherichia coli [3] is “inactive”.

As for `O=C(O)[C@@H]1CCCc2c1[nH]c1ccc(Cl)cc21`, the IC50 in data set [1] was found to be 115 µM. In [1], the inhibition constant Ki was found to be 64 µM. The inhibition entry with Escherichia coli [6] is “Active”. Moreover, the minimum inhibitory concentration (MIC) is 313 µM (≈ 78.2 µg/mL) in the data set on Escherichia coli [2], 313 µM (≈ 78.2 µg/mL) against Acinetobacter baylyi, 156 µM (≈ 39 µg/mL) against Bacillus subtilis and 156 µM (≈ 39 µg/mL) with Staphylococcus aureus. For the same molecule, the logD in [4] (read-out: logD) was 0.36.

On to `O=C(O)c1cc2[nH]c3c(c2cc1Cl)CCCC3`, for which the half-maximal inhibitory concentration (IC50) in [1] stood at 389 µM. Also, the Ki in data set [1] came to 216 µM. Moreover, the inhibition entry with Escherichia coli [5] was “Active”. Also, the minimal inhibitory concentration (MIC) against Escherichia coli [2] was 2500 µM (≈ 624 µg/mL); against Acinetobacter baylyi, 5000 µM (≈ 1250 µg/mL); with Bacillus subtilis it was 2500 µM (≈ 624 µg/mL); against Staphylococcus aureus, 2500 µM (≈ 624 µg/mL). In data set [4] (read-out: logD), the logD was -0.48.

These data come from ChEMBL document CHEMBL3232766, “Discovery of lead compounds targeting the bacterial sliding clamp using a fragment-based approach” (J Med Chem, 2014).
